According to ChEMBL document CHEMBL5352422, “Development of l-Dopa-containing diketopiperazines as blood-brain barrier shuttle” (Eur J Med Chem, 2022):
The source made the active and inactive calls. The calls are words filed in the database; no cut-off is given here.

Legend:
[1] = Genotoxicity in human Lymphocyte assessed as micronuclei formation measured per 1000 cells at 10 nM incubated for 72 hrs giemsa staining based analysis (reference value: 4.5 to 17.9); assay type: toxicity, cell-based; settings: 0.01 µM
Outline: (§1)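 Human whole-blood lymphocyte cultures with phytohemagglutinin, incubated with compound for 72 h at 37 °C. Cytochalasin B added at 44 h. Cells fixed in ice-cold methanol/acetic acid 1:1, cytospun, Giemsa-stained. At least 1000 binucleated lymphocytes per concentration scored for micronuclei by one observer.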

[2] = Induction of DNA damage in rat Cerebral cortex cell assessed as 8-OH-dG adducts formation at 50 nM incubated for 24 hrs by […] (reference value: 0.14 to 1.92 pg/ml); assay type: functional, Cerebral cortex neuron
Outline: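 Primary rat cerebral cortex neurons from fetuses, grown in neurobasal medium with FCS on poly-D-lysine flasks and used after 8 days. Aqueous compound at 10–500 nM for 24 h at 37 °C. Untreated cultures served as negative control and MMC 10^-7 M as positive control. 8-OH-dG measured with a commercial ELISA-type kit and reported in pg/mL. Four independent experiments, mean ± SD.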

[3] = Antioxidant activity against Primary human whole blood cell assessed as H2O2 equivalent of total oxidative stress at 500 nM incubated for 24 hrs (0.6 to 1.9 micromolequiv/L); assay type: functional
[4] = Stability in human plasma assessed as observed rate constant by HPLC method; assay type: ADME, cell-free
Outline: (§2)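 Stock added to 37 °C human plasma diluted with 0.02 M phosphate buffer pH 7.4 to 80% plasma. Aliquots taken over time were quenched with 0.01 M HCl in methanol, centrifuged 5 min at 5000 g, and supernatant analyzed by HPLC-UV. t1/2 and k_obs are means of three experiments ± SD.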

[5] = Antioxidant activity against rat Cerebral cortex cell assessed as H2O2 equivalent of total oxidative stress at 10 nM incubated for 24 hrs (0.7 to 2.3 micromolequiv/L); assay type: functional, Cerebral cortex neuron
[6] = Stability of the compound in stimulated intestinal fluid at 40 mg/ml pancreatin by measuring half life measured upto 180 mins by HPLC analysis; assay type: ADME; settings: simulated intestinal fluid with pancreatin
Outline: (§3)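 USP simulated intestinal fluid containing pancreatin, in a 37 °C shaking water bath. Samples at 0, 60, 120 and 180 min were quenched with ice-cold acetonitrile containing 0.5% formic acid, centrifuged at 4 °C for 10 min, filtered and analyzed by HPLC. Means of three experiments ± SD.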

PC-12 [7] = test: Upregulation of Gpx expression in MPP+ induced rat PC-12 cells at 100 nM pretreated with compound for 24 hrs followed by MPP+ stimulation and measured after 6 hrs; assay type: functional, cell-based; settings: time 30.0 hrs
Outline: (§4)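 PC12 cells pretreated 24 h with compound, then exposed to 25 μM MPP+ for 6 h. mRNA quantified by real-time PCR (95 °C 3 min, then 40 cycles of 95 °C 10 s and 62 °C 30 s), samples in triplicate. Values normalized to β-actin, expressed as 2^-ΔΔCt with untreated cells set to 1.0. n = 3.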

[8] = Genotoxicity in human Lymphocyte assessed as sister chromatid exchange measured per cells at 250 nM incubated for 72 hrs giemsa staining based fluorescence method (reference value: 6.6 to 14.3); assay type: toxicity, cell-based; settings: 0.25 µM
[9] = Genotoxicity in human Lymphocyte assessed as micronuclei formation measured per 1000 cells at 250 nM incubated for 72 hrs giemsa staining based analysis (reference value: 4.5 to 17.9); assay type: toxicity, cell-based; settings: 0.25 µM; outline: as §1
[10] = Stability of the compound in hydrochloric acid buffer assessed as chemical hydrolysis by measuring observed rate constant at pH 1.2; assay type: physicochemical
Outline: (§5)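 Chemical hydrolysis at 37 °C in hydrochloric acid buffer pH 1.2 or phosphate buffer pH 7.4. Remaining compound followed by HPLC with UV detection. t1/2 and k_obs are means of three experiments ± SD.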

[11] = Antioxidant activity against Primary human whole blood cell assessed as trolox equivalent of total antioxidant capacity at 100 nM incubated for 24 hrs (19.3 to 32.5 mmolequiv/L ); assay type: functional
[12] = Stability of the compound in phosphate buffer assessed as chemical hydrolysis by measuring observed rate constant at pH 7.4; assay type: physicochemical; outline: as §5
PC-12 [13] = test: Upregulation of xCT expression in MPP+ induced rat PC-12 cells at 100 nM pretreated with compound for 24 hrs followed by MPP+ stimulation and measured after 6 hrs; assay type: functional, cell-based; settings: time 30.0 hrs; outline: as §4
[14] = Stability in human plasma assessed as half life by HPLC method; assay type: ADME, cell-free; outline: as §2
[15] = Antioxidant activity against Primary human whole blood cell assessed as H2O2 equivalent of total oxidative stress at 250 nM incubated for 24 hrs (0.6 to 1.9 micromolequiv/L); assay type: functional
[16] = Antioxidant activity against Primary human whole blood cell assessed as H2O2 equivalent of total oxidative stress at 100 nM incubated for 24 hrs (0.6 to 1.9 micromolequiv/L); assay type: functional
[17] = Genotoxicity in human Lymphocyte assessed as sister chromatid exchange measured per cells at 50 nM incubated for 72 hrs giemsa staining based fluorescence method (reference value: 6.6 to 14.3); assay type: toxicity, cell-based; settings: 0.05 µM
[18] = Antioxidant activity against rat Cerebral cortex cell assessed as trolox equivalent of total antioxidant capacity at 50 nM incubated for 24 hrs (14.7 to 27.5 mmolequiv/L ); assay type: functional, Cerebral cortex neuron
[19] = Antioxidant activity against Primary human whole blood cell assessed as trolox equivalent of total antioxidant capacity at 50 nM incubated for 24 hrs (19.3 to 32.5 mmolequiv/L ); assay type: functional
[20] = Antioxidant activity against Primary human whole blood cell assessed as H2O2 equivalent of total oxidative stress at 50 nM incubated for 24 hrs (0.6 to 1.9 micromolequiv/L); assay type: functional
[21] = Cytotoxicity against rat Cerebral cortex cell at 10 to 500 nM incubated for 24 hrs by LDH assay; assay type: toxicity, cell-based; settings: cerebral cortex neuron, 0.5 µM, dose 10-500 nM
Outline: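 Rat fetal cortical neuron or human whole-blood cultures treated 24 h at 37 °C with aqueous compound at 10–500 nM. LDH released into 100 µL of medium measured by kit as the rate of NAD+ reduction (lactate to pyruvate), absorbance increase at 490 nm. Mitomycin C 10^-7 M as positive control; four independent experiments.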

[22] = Induction of DNA damage in rat Cerebral cortex cell assessed as total DNA damage score at 100 nM incubated for 24 hrs by Comet assay (reference value: 36.8 to 89.2); assay type: functional, Cerebral cortex neuron
[23] = Induction of DNA damage in Primary human whole blood cell assessed as 8-OH-dG adducts formation at 100 nM incubated for 24 hrs by […] (reference value: 0.12 to 2.21 pg/ml); assay type: functional
[24] = Stability of the compound in stimulated intestinal fluid at 40 mg/ml pancreatin by measuring observed rate constant measured upto 180 mins by HPLC analysis; assay type: ADME; settings: simulated gi fluid, 3 h; outline: as §3

Row | SMILES | Activity [1] | Activity [2] | Activity [3] | Kobs [4] | Activity [5] | Activity [8] | Activity [9] | Kobs [10] | Activity [11] | Kobs [12] | half-life [14] | Activity [15] | Activity [16] | Activity [17] | Activity [18] | Activity [19] | Activity [20] | Activity [21] | Activity [22] | Activity [23] | further results
1 | C#CCSC[C@H]1NC(=O)[C@H](Cc2ccc(OC(C)=O)c(OC(C)=O)c2)NC1=O | 4.6 | 0.14 pg/mL | 0.7 umolequiv/L | 0.332 h⁻¹ | 0.7 umolequiv/L | 7.1 | 5.1 | 0.005 h⁻¹ | 19.5 mmolequiv/L | 0.015 h⁻¹ | 2.09 h | 0.7 umolequiv/L | 0.6 umolequiv/L | 6.8 | 15.5 mmolequiv/L | 19.5 mmolequiv/L | 0.6 umolequiv/L | Non-Toxic | 37.8 | 0.12 pg/mL | half-life [6]: 2.57 h; Activity (PC-12 [7]): Active; Activity (PC-12 [13]): Active; Kobs [24]: 0.27 h⁻¹
2 | C=CCSC[C@H]1NC(=O)[C@H](Cc2ccc(OC(C)=O)c(OC(C)=O)c2)NC1=O | 4.7 | 0.13 pg/mL | 0.7 umolequiv/L | 7.22 h⁻¹ | 0.7 umolequiv/L | 7.1 | 5.2 | 0.037 h⁻¹ | 19.7 mmolequiv/L | 0.022 h⁻¹ | 0.096 h | 0.7 umolequiv/L | 0.7 umolequiv/L | 6.7 | 14.3 mmolequiv/L | 19.4 mmolequiv/L | 0.7 umolequiv/L | Non-Toxic | 37.1 | 0.12 pg/mL | –
